The list is not random: actives were taken first. Their share in the collection is about 2.9%.
SENP8 block-1 = inhibitors of human SENP8 protease; Q96LD8; recombinant SENP8, Nedd8 substrate fluorescence; inhibition, % at 20 µM; 360,000 compounds, 0.64% hits; AID 602440; in the data active = inhibition mostly above about 40%, no sharp cut-off; inactive = mostly below about 27%
Target sequence (Q96LD8 whole entry, looked up): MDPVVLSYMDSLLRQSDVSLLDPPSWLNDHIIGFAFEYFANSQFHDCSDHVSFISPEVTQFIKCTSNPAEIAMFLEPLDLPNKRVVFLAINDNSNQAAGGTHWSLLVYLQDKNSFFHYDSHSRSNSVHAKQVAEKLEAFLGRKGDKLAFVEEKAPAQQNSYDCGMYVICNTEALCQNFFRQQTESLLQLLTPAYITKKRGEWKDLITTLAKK
SENP8 block-2 = SENP8 protease inhibition; purified SENP8, Z-RLRGG-aminoluciferin cleavage, luminescence; inhibition, % at 10 µM; 330,000 compounds, 1.2% hits; in the data active = inhibition above about 50%
SENP6 block = SENP6 protease inhibition | Recombinant SENP6 catalytic domain, aminoluciferin luminescence | inhibition, % at 10 µM | 330,000 compounds, 1.8% hits;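 active = inhibition above about 50% at the single tested dose, limit read from the data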;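 note: plate controls were DMSO wells with enzyme for no effect and DMSO wells lacking enzyme for full effect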
SENP1 inh = SENP1 (human) catalytic domain inhibition. recombinant SENP1 catalytic domain, CyPet-SUMO1-YPet FRET cleavage. Q9P0U3. inhibition, % at 10 µM. 360,000 compounds, 0.21% hits. AID 624204;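 active = inhibition at least 30% at 10 µM, raw YFP signal under a set limit, fluorescence ratio 0.5 to 1.5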;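 note: 0% = enzyme with DMSO and 100% = no enzyme wells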
Target sequence (Q9P0U3 419-644 limits assumed): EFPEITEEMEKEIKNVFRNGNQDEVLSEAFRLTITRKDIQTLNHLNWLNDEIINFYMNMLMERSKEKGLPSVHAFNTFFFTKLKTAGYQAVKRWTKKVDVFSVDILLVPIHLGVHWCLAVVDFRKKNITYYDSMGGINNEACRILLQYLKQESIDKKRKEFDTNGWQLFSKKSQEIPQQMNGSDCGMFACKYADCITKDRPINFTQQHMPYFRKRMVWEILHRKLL
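material = recombinant human SENP1 catalytic domain, His6-tagged | quantity = 20 pM enzyme | reagent = 25 nM SUMO1 FRET substrate | compound dosing = 10 µM single point, 0.5% DMSO | timing = 50 min enzyme reaction, room temperature, light-protected | detection = FRET, CFP and YFP emission | control set = no-enzyme low, enzyme-DMSO high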
HSP90 refold inh = blocks HSP90-mediated luciferase refolding in reticulocyte lysate; 290,000 compounds, 0.91% hits; AID 1789; inhibition, % at 5.6 µM; Rabbit reticulocyte lysate, luciferase refolding luminescence, 3 h;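 active = inhibition above the screen-wide mean plus 3 SD, computed separately per campaign, cut at about 16% in these data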;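 note: 0% = DMSO wells and 100% = 60 µM geldanamycin wells; inhibitors lower the luminescence because luciferase stays unfolded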
SENP7 inh = SENP7 protease inhibition; inhibition, % at 5 µM; Q9BQF6; 330,000 compounds, 1.5% hits; recombinant SENP7, Z-RLRGG-aminoluciferin luminescence, 40 min;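 active = inhibition above about 50% at the single test dose, limit read from the data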;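 note: plate controls were DMSO with enzyme for no effect and no enzyme buffer wells for full effect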
SENP8 conf = human SENP8 inhibition, confirmed; shares compounds with SENP7 inh; Recombinant SENP8, Z-RLRGG-aminoluciferin luminescence, 60 min; inhibition, % at 12.5 µM; 6,200 compounds, 40% hits; AID 488912;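 active = mean inhibition across replicates above about 50%, limit read from the data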
SENP6 confirm = confirmation of human SENP6 protease inhibitors; recombinant SENP6, Z-RLRGG-aminoluciferin luminescence; 6,200 compounds, 58% hits; inhibition, % at 12.5 µM; shares compounds with SENP7 inh
SENP7 confirm = confirmation of human SENP7 protease inhibitors; shares compounds with SENP7 inh; recombinant SENP7, Z-RLRGG-aminoluciferin luminescence, 40 min; inhibition, % at 12.5 µM; 6,200 compounds, 69% hits
Casp3 select = selectivity test for SENP inhibitors: human caspase-3 inhibition. shares compounds with SENP7 inh. purified caspase-3, Z-DEVD-aminoluciferin luminescence, 60 min. inhibition, % at 12.5 µM. 6,200 compounds, 60% hits. AID 488918;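 active = mean inhibition above about 50%, limit read from the data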;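 note: plate controls were enzyme with DMSO for no effect and wells without caspase-3 for full effect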
Target sequence (P42574 28-227 limits assumed): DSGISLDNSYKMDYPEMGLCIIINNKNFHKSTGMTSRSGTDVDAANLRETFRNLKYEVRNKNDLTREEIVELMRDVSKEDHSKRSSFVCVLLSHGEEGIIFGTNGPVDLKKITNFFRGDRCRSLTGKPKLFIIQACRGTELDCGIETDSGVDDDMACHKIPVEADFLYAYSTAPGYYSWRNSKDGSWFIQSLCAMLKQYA
SENP luc ctr = interferes with luciferase luminescence in SENP counter-screen | Pre-incubated SENP8/Z-RLRGG-aminoluciferin, luciferase luminescence interference | 6,200 compounds, 39% hits | shares compounds with SENP7 inh | inhibition, % at 12.5 µM;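 active = mean inhibition above about 50% when retested at one dose, limit read from the data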;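 note: plate controls were DMSO wells with completed reaction for no effect and substrate without enzyme for full effect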
Numbers without * were called inactive; i = inactive; nt = no result given.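 Rule for the calls, unless noted: active = mean inhibition above about 50% in the one-dose retest (limit read from the data); inactive = the rest.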

SMILES	SENP8 block-1	SENP8 block-2	SENP6 block	SENP1 inh	HSP90 refold inh	SENP7 inh	SENP8 conf	SENP6 confirm	SENP7 confirm	Casp3 select	SENP luc ctr
Cc1cc(=O)[nH]c(SCCOc2ccc(OC(C)C)cc2)n1	7	91*	94*	-2	15	89*	91*	95*	100*	95*	58*
O=[N+]([O-])c1ccc(N=NN(CCO)CCO)cc1	17	9	-23	3	0	-1	nt	nt	nt	nt	nt
Cc1nc2cc(C)c(C)cc2s1	-1	-12	-23	1	3	2	nt	nt	nt	nt	nt
O=C(Nc1ccc(NC(=O)c2ccco2)cc1)c1ccc2c(c1)OCO2	4	31	54*	-4	1	62*	6	13	-3	8	3
O=C(c1cccs1)c1coc2ccc(O)cc12	24	21	54*	2	3	28	41	48	77*	49	32
COc1cccc2cc(-c3nc4ccccc4[nH]3)c(=O)oc12	-290	35	50	-27	1	59*	16	15	20	36	19
CCN(CC)CCNC(=O)c1cc(Br)c(N)cc1OC	-3	16	-6	-1	nt	-10	nt	nt	nt	nt	nt
CCCSc1nn2c(=O)c3ccccc3nc2s1	7	37	64*	1	-2	45	67*	65*	89*	83*	65*
Cc1ccc(N2C(=O)CC(Cc3cccc(C)c3)C2=O)cc1 (stereo not given)	8	-13	-8	1	0	-4	nt	nt	nt	nt	nt
CN1C[C@@H]2[C@@H]3C(=O)N(Cc4ccccc4)C(=O)[C@@H]3[C@](C)(C1=O)N2C(=O)c1ccccc1	14	nt	nt	0	nt	nt	nt	nt	nt	nt	nt
COc1ccc(Nc2nnc(-c3ccncc3)s2)cc1Cl	-276	66*	73*	-4	9	96*	30	24	44	54*	6
CC(=O)Nc1ccccc1C(=O)C(=O)Nc1ccc(C)c(C)c1	12	-6	2	-1	5	2	nt	nt	nt	nt	nt
COc1ncnc2c1ncn2CCCNCc1ccccn1	13	nt	nt	4	nt	nt	nt	nt	nt	nt	nt
O=C(CN1CCCC1)N1c2ccccc2C=Cc2ccccc21	-3	-1	-1	-2	-1	-1	nt	nt	nt	nt	nt
C[C@@H](CO)NC(=O)c1ccc2c3n(nc2c1)-c1ccccc1CO3	-221	49	57*	1	nt	37	65*	66*	92*	91*	70*
COc1ccc(C(=O)NNC(=O)CN2CCC(n3nnc4cc(F)ccc43)CC2)cc1	16	-4	-6	-2	8	5	nt	nt	nt	nt	nt
COc1ccc2c(c1OC)C(=O)NC(C)=C(C(=O)OC(C)(C)C)C2O (stereo not given)	4	-13	-7	0	-5	-10	nt	nt	nt	nt	nt
CCc1nnc(NC(=O)c2ccc(-c3ccccc3Cl)o2)s1	-228	10	33	-1	1	68*	5	3	1	9	-3
O=C(Nc1ccccn1)c1ccc(Cl)s1	6	26	60*	2	-4	66*	30	38	78*	74*	56*
O=C(CN1C(=O)c2cccnc2Oc2ccc(Cl)cc21)NCCCc1ccccc1	2	-4	-10	1	-2	-2	nt	nt	nt	nt	nt
Cc1ccc(C(=O)Nc2ncc(C)s2)o1	-1	35	60*	2	6	67*	62*	58*	87*	90*	67*
Cn1c(SCC(N)=O)nnc1-c1ccc(C(C)(C)C)cc1	-1	-8	-14	1	0	-2	nt	nt	nt	nt	nt
Cc1ccc(-n2c(C)cc(C(=O)CSc3nnnn3C)c2C)cc1	7	60*	29	1	8	69*	80*	78*	95*	79*	76*
CCOc1ccccc1-n1c(SC(C)C(=O)NCC2CCCO2)nc2ccccc2c1=O (stereo not given)	-27	3	-11	0	nt	-2	nt	nt	nt	nt	nt
CC(C)C(=O)Nc1nnc(CSCc2ccccc2F)s1	2	-11	-18	-3	4	-11	nt	nt	nt	nt	nt
SMILES	SENP8 block-1	SENP8 block-2	SENP6 block	SENP1 inh	HSP90 refold inh	SENP7 inh	SENP8 conf	SENP6 confirm	SENP7 confirm	Casp3 select	SENP luc ctr
CC1CCC2(CC1)NC(=O)N(Cc1cccc(C(F)(F)F)c1)C2=O (stereo not given)	7	1	-7	1	-1	4	nt	nt	nt	nt	nt
CCCN(CC(=O)Nc1ccccc1C)C(=O)c1ccc(C2SCCS2)cc1	13	3	6	3	nt	8	nt	nt	nt	nt	nt
Cc1cccnc1NC(=O)CNC(=O)COc1ccccc1	12	8	5	-1	nt	-2	nt	nt	nt	nt	nt
CCOc1ccc(-c2nc3ccccc3c(=O)o2)cc1	-184	22	7	1	-3	73*	28	36	46	34	38
O=C(c1ccccc1)N1CN2CN(C(=O)c3ccccc3)CC([N+](=O)[O-])(C2)C1	3	-1	-19	2	2	4	nt	nt	nt	nt	nt
Fc1ccc2nc(Nc3ccccc3)sc2c1	7	64*	47	-1	-9	72*	81*	81*	95*	58*	82*
CCc1ccccc1NC(=O)COc1ccc2c(c1)OCO2	11	-7	-10	1	1	1	nt	nt	nt	nt	nt
O=C(Nc1cccc(Br)c1)c1cc2ccccc2o1	7	89*	94*	1	2	-11	94*	94*	101*	82*	88*
COCCCNC(=O)COC(=O)c1ccc(-c2nc3ccccc3s2)s1	-433	82*	86*	-1	5	86*	61*	66*	91*	78*	59*
O=C(CCC(=O)OCCCC(F)(F)C(F)(F)F)Nc1ccccc1	16	0	-22	2	-2	99*	-2	-1	-6	-5	-4
COc1ccc(S(=O)(=O)Cc2ccc(C(=O)NC3CCCCCC3)o2)cc1	7	-7	-19	2	-4	12	nt	nt	nt	nt	nt
NC(=O)c1ccc(-c2ncc(-c3ccccc3)o2)cc1	-307	14	-35	1	15	52*	27	52*	59*	40	8
O=C(COC(=O)c1ccc([N+](=O)[O-])s1)NCc1ccccc1	12	62*	73*	2	2	48	58*	72*	21	-1	-8

Screens deposited in PubChem by several laboratories.
